# Laboratory results from ChEMBL document CHEMBL1126647, “Fluorine-18-labeled progestin ketals: synthesis and target tissue uptake selectivity of potential imaging agents for receptor-positive breast tumors” (J Med Chem, 1993).
# What was measured:
# [1] = molecular target: T1, Progesterone receptor (Rattus norvegicus) (UniProt Q63449); assay: Tissue distribution in brain 1 hr after [18F]4 injection into estrogen-primed immature rats at normal dose; type: functional, tissue-based
# T1 sequence (whole entry): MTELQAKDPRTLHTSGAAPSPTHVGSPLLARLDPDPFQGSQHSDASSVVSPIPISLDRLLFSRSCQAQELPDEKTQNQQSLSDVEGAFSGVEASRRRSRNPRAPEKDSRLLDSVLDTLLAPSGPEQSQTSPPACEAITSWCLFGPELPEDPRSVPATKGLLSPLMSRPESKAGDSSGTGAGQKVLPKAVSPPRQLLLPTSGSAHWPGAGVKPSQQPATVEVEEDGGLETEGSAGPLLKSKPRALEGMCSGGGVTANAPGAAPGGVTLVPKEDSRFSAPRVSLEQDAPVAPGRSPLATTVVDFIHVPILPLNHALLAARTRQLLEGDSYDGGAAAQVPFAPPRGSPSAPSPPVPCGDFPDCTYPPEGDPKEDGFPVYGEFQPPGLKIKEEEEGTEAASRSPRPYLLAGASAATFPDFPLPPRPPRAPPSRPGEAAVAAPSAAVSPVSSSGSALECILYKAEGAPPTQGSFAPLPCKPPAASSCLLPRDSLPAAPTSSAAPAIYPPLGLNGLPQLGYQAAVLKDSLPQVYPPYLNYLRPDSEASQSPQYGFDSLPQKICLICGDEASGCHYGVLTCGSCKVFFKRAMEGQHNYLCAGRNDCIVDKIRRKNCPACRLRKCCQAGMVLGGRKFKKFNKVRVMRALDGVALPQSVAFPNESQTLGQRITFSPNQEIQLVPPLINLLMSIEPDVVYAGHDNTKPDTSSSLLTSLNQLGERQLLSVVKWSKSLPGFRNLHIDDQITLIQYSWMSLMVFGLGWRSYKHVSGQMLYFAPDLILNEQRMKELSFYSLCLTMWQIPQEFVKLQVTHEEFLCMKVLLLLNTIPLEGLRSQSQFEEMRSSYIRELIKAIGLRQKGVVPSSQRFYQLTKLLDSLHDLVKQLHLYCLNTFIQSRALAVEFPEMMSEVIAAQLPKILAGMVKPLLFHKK
# Method in brief: (§1)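 Female Sprague-Dawley rats, 23 days old, primed with estradiol 5 μg s.c. in 20% ethanol/sunflower oil on two days and used 24 h later. Under ether, they received 51 μCi tracer (30 Ci/mmol) iv via the tail vein in 0.1 mL 10% ethanol/saline. Killed by decapitation at 1 h; tissues weighed and gamma-counted. Results as %ID/g or tissue ratios, mean ± SD, n = 5.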
# [2] = molecular target: T1, Progesterone receptor (Rattus norvegicus); assay: Tissue distribution in lung 3 hr after [18F]4 injection into estrogen-primed immature rats; type: functional, tissue-based
# Method in brief: (§2)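 Immature female Sprague-Dawley rats, estradiol-primed (5 μg s.c. in 20% ethanol/sunflower oil, two successive days, used 24 h later). Tracer (30 Ci/mmol) in 10% ethanol/saline was injected iv into the tail vein under ether anesthesia. Animals were decapitated 3 h postinjection; organs weighed and gamma-counted. %ID/g, mean ± SD, n = 5.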
# [3] = molecular target: T1, Progesterone receptor (Rattus norvegicus); assay: Tissue distribution in uterus/blood 3 hr after [18F]4 injection into estrogen-primed immature rats at low dose; type: functional, tissue-based
# [4] = molecular target: T1, Progesterone receptor (Rattus norvegicus); assay: Tissue distribution in ovaries 3 hr after [18F]4 injection into estrogen-primed immature rats; type: functional, tissue-based; conditions: Female gonad; method in brief: as §2
# [5] = molecular target: T1, Progesterone receptor (Rattus norvegicus); assay: Tissue distribution in bone 3 hr after [18F]4 injection into estrogen-primed immature rats; type: functional, tissue-based; conditions: Bone element; method in brief: as §2
# [6] = molecular target: T1, Progesterone receptor (Rattus norvegicus); assay: Tissue distribution in liver 1 hr after [18F]4 injection into estrogen-primed immature rats at low dose; type: functional, tissue-based
# Method in brief: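 Estrogen-primed immature female Sprague-Dawley rats (estradiol 5 μg s.c. daily ×2, used 24 h later) were given a reduced tracer dose of 30 μCi in 0.04 mL 10% ethanol/saline, tail vein iv, under ether. Decapitated at 1 h; organs weighed and gamma-counted. Results as %ID/g or uterus/tissue ratio, mean ± SD, n = 5.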
# [7] = molecular target: T1, Progesterone receptor (Rattus norvegicus); assay: Tissue distribution in blood 1 hr after [18F]4 injection into estrogen-primed immature rats co-injected uterine uptake blocker (ORG 2058); type: functional, tissue-based
# Method in brief: (§3)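 Blocking group: estrogen-primed immature female Sprague-Dawley rats (estradiol 5 μg s.c. ×2 days, used 24 h later). ORG 2058 18 μg was co-injected with the tracer dose iv via tail vein, 0.2 mL injection volume in 10% ethanol/saline. Killed 1 h later; tissues weighed and gamma-counted. Results as %ID/g or ratios, mean ± SD, n = 5.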
# [8] = molecular target: T1, Progesterone receptor (Rattus norvegicus); assay: Tissue distribution in ovaries 1 hr after [18F]4 injection into estrogen-primed immature rats co-injected with uterine uptake blocker (ORG2058); type: functional, tissue-based; conditions: Female gonad; method in brief: as §3
# [9] = molecular target: T1, Progesterone receptor (Rattus norvegicus); assay: Tissue distribution in muscle 1 hr after [18F]4 injection into estrogen-primed immature rats co-injected with uterine uptake blocker (ORG2058); type: functional, tissue-based; method in brief: as §3
# [10] = molecular target: T1, Progesterone receptor (Rattus norvegicus); assay: Tissue distribution in fat 1 hr after [18F]4 injection into estrogen-primed immature rats at normal dose; type: functional, tissue-based; conditions: Adipose tissue; method in brief: as §1
# [11] = molecular target: T1, Progesterone receptor (Rattus norvegicus); assay: Tissue distribution in liver 1 hr after [18F]4 injection into estrogen-primed immature rats co-injected with uterine uptake blocker (ORG 2058); type: functional, tissue-based; method in brief: as §3
# [12] = molecular target: T1, Progesterone receptor (Rattus norvegicus); assay: Tissue distribution in uterus/muscle 3 hr after [18F]4 injection into estrogen-primed immature rats; type: functional, tissue-based
# Method in brief: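 Immature female Sprague-Dawley rats (23 days old) were primed with 5 μg estradiol in 20% ethanol/sunflower oil s.c. on two successive days and used 24 h after the last injection. The 18F tracer (51 μCi, specific activity 30 Ci/mmol) in 10% ethanol/saline was given iv in the tail vein under ether anesthesia. Rats were decapitated at 3 h, and organs were weighed and gamma counted. Ratio of %ID/g, n = 5.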
# [13] = Partition coefficient (logP); type: physicochemical; conditions: octanol/water
# Method in brief: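 Octanol/water partition measured as log P by the Minick method. For some reference progestins, log P was also measured by shake flask.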
# [14] = molecular target: T1, Progesterone receptor (Rattus norvegicus); assay: Tissue distribution in muscle 3 hr after [18F]4 injection into estrogen-primed immature rats; type: functional, tissue-based; method in brief: as §2
SMILES,Injected dose/g [1],Injected dose/g [2],uterus/blood ratio [3],Injected dose/g [4],Injected dose/g [5],Injected dose/g [6],Injected dose/g [7],Injected dose/g [8],Injected dose/g [9],Injected dose/g [10],Injected dose/g [11],uterus/muscle ratio [12],logP [13],Injected dose/g [14]
CC(=O)[C@@]12O[C@](C)(c3ccc(F)cc3)O[C@@H]1CC1C3CCC4=CC(=O)CC[C@]4(C)C3CC[C@@]12C (stereo partly drawn),0.56%,0.91%,7.57,2.19%,1.69%,3.62%,0.43%,2.29%,0.76%,5.76%,3.16%,4.61,5.71,0.49%
C[C@@]1(c2ccc(F)cc2)O[C@@H]2CC3C4CCC5=CC(=O)CC[C@@H]5C4CC[C@]3(C)[C@]2(C(=O)CO)O1 (stereo partly drawn),0.34%,0.22%,38,1.78%,0.64%,3.93%,0.23%,1.37%,0.35%,3.53%,3.56%,27.9,4.92,0.16%
